This is an account of results in ChEMBL document CHEMBL4390647, “Efficient click chemistry towards novel 1H-1,2,3-triazole-tethered 4H-chromene-d-glucose conjugates: Design, synthesis and evaluation of in vitro antibacterial, MRSA and antifungal activities” (Eur J Med Chem, 2019).

One series relates to Aspergillus niger. Put plainly: Antifungal activity against Aspergillus niger ATCC 439 measured after 72 hrs by agar dilution method. In kind it is functional. To be noted: ATCC 439, 72 h. The gist of the method:
(§1)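 Agar dilution on Sabouraud dextrose agar, with compounds at […] to 0.78 μM in twofold steps. Fungal suspensions at 10 CFU/mL as printed were applied to the compound-containing plates. Incubation at 35°C; MIC read after 72 h. Three experiments.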
(In agar dilution, organisms are placed on agar that contains the substance at set levels.)

The test system of a further series is Bacillus subtilis. Put plainly: Antibacterial activity against Bacillus subtilis ATCC 11774 after 18 to 20 hrs by microbroth dilution method. The series is classed as functional. The procedure, abridged: (§2)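 Inoculum from a 4–6-h broth adjusted to 0.5 McFarland, final 5 × 10⁵ CFU/mL. Incubation at 35°C for 18–20 h. MIC taken as the lowest concentration giving complete inhibition of visible growth; three experiments.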
A general note: Dilution methods test growth across graded concentrations, often in twofold steps.

Another series deals with Salmonella typhimurium. Put plainly: Antibacterial activity against Salmonella typhimurium ATCC 14028 measured after 18 to 20 hrs by microbroth dilution method. The series is classed as functional, Salmonella enterica subsp. enterica serovar Typhimurium. To be noted: Salmonella enterica. The procedure, abridged: as §2
Another series relates to Pseudomonas aeruginosa. Put plainly: Antibacterial activity against Pseudomonas aeruginosa […] measured after 18 to 20 hrs by microbroth dilution method. In kind it is functional. The gist of the method:
as §2

The test system of another series is Aspergillus flavus. Put plainly: Antifungal activity against Aspergillus flavus ATCC 204304 measured after 72 hrs by agar dilution method. The series is classed as functional. To be noted: ATCC 204304, 72 h. The procedure, abridged: as §1
Series [1] has as its system Staphylococcus aureus. Put plainly: Antibacterial activity against Staphylococcus aureus ATCC 11632 after 18 to 20 hrs by microbroth dilution method. The series is classed as functional. The procedure, abridged:
as §2

The nature of series [2]: Cytotoxicity against mouse RAW264.7 cells assessed as growth inhibition at 50 ug/mL after 120 hrs by MTT assay relative to control. The series is classed as cell-based. To be noted: read-out: GI. The gist of the method:
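RAW 264.7 mouse macrophages were seeded at 25,000 cells/well and left to attach overnight. Compound in DMSO was added from a 200× concentrate, in duplicate wells, to a 50 μg/mL test level; DMSO served as control. Exposure 120 h at 37°C in 5% CO₂. MTT (4 mg/mL in PBS) was added for 4 h, formazan dissolved in DMSO, and absorbance read at 560 nm. Viability expressed as % of untreated cells, mean ± SE of at least three independent experiments.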

The subject of series [3] is Staphylococcus aureus. Put plainly: Antibacterial activity against Staphylococcus aureus MRSA198 clinical isolate-1 measured after 18 to 20 hrs by microbroth dilution method. In kind it is functional. To be noted: MRSA198 isolate-1.
Another series has as its system Candida albicans. Put plainly: Antifungal activity against Candida albicans ATCC 7754 after 72 hrs by agar dilution method. In kind it is functional. To be noted: ATCC 7754, 72 h. The gist of the method:
as §1

The test system of the next series is Saccharomyces cerevisiae. Put plainly: Antifungal activity against Saccharomyces cerevisiae SH 20 after 72 hrs by agar dilution method. The series is classed as functional. To be noted: SH 20, 72 h. The gist of the method: as §1
In series [4] the test system is Staphylococcus epidermidis. Put plainly: Antibacterial activity against Staphylococcus epidermidis ATCC 12228 after 18 to 20 hrs by microbroth dilution method. The series is classed as functional. The gist of the method: as §2
Series [5] has as its system Staphylococcus aureus. Put plainly: Antibacterial activity against Staphylococcus aureus MRSA198 clinical isolate-2 measured after 18 to 20 hrs by microbroth dilution method. To be noted: MRSA198 isolate-2. The series is classed as functional.
Another series concerns Escherichia coli. Put plainly: Antibacterial activity against Escherichia coli ATCC 25922 measured after 18 to 20 hrs by microbroth dilution method. In kind it is functional. The procedure, abridged:
as §2

For series [6], the system named is Staphylococcus aureus. Put plainly: Antibacterial activity against Staphylococcus aureus MRSA198 clinical isolate-3 measured after 18 to 20 hrs by microbroth dilution method. The series is classed as functional. To be noted: MRSA198 isolate-3.
The test system of a further series is Klebsiella pneumoniae. Put plainly: Antibacterial activity against measured after Klebsiella pneumoniae ATCC 4352 measured after 18 to 20 hrs by microbroth dilution method. In kind it is functional. The procedure, abridged: as §2

Values after ≈ are worked out from the molar mass of the structure shown.

For orientation: MIC means the lowest concentration found to suppress growth. Low readings indicate greater potency, high ones weaker potency. Consider `CC(=O)OC[C@H]1O[C@@H](n2cc(COc3ccc4c(c3)OC(N)=C(C#N)C4c3cccc([N+](=O)[O-])c3)nn2)[C@H](OC(C)=O)[C@@H](OC(C)=O)[C@@H]1OC(C)=O` (stereo partly specified), for which the MIC amounted to 12.5 µM (≈ 9.01 µg/mL) against Aspergillus niger; 50 µM (≈ 36 µg/mL) with Bacillus subtilis; 400 µM (≈ 288 µg/mL) against Salmonella typhimurium; 12.5 µM (≈ 9.01 µg/mL) in the series with Pseudomonas aeruginosa; 50 µM (≈ 36 µg/mL) in the series with Aspergillus flavus; 3.12 µM (≈ 2.25 µg/mL) against Staphylococcus aureus [1]. The MIC with Staphylococcus aureus [3] stood at 1.56 µM (≈ 1.12 µg/mL); with Candida albicans it was 200 µM (≈ 144 µg/mL); in the series with Saccharomyces cerevisiae, 6.25 µM (≈ 4.5 µg/mL); in series [4] it was 400 µM (≈ 288 µg/mL); against Staphylococcus aureus [5], 6.25 µM (≈ 4.5 µg/mL); in the series with Escherichia coli, 50 µM (≈ 36 µg/mL). This compound also yielded a minimum inhibitory concentration (MIC) in the series on Staphylococcus aureus [6] of 3.12 µM (≈ 2.25 µg/mL). Moreover, in [2], the inhibition at 120 h, 50 ug/mL is 15.6%.
`COc1ccccc1C1C(C#N)=C(N)Oc2cc(OCc3cn([C@@H]4O[C@H](COC(C)=O)[C@@H](OC(C)=O)[C@H](OC(C)=O)[C@H]4OC(C)=O)nn3)ccc21` (stereo partly specified): the MIC against Aspergillus niger turned out to be 1.56 µM (≈ 1.1 µg/mL); against Salmonella typhimurium it was 6.25 µM (≈ 4.41 µg/mL); in the series with Pseudomonas aeruginosa, 3.12 µM (≈ 2.2 µg/mL); in the series with Aspergillus flavus, 400 µM (≈ 282 µg/mL); with Staphylococcus aureus [1], 50 µM (≈ 35.3 µg/mL); against Staphylococcus aureus [3], 400 µM (≈ 282 µg/mL). The MIC against Candida albicans was 200 µM (≈ 141 µg/mL); with Saccharomyces cerevisiae it was 100 µM (≈ 70.6 µg/mL); in series [4], 6.25 µM (≈ 4.41 µg/mL); against Staphylococcus aureus [5], 400 µM (≈ 282 µg/mL); in the series with Escherichia coli, 400 µM (≈ 282 µg/mL); with Klebsiella pneumoniae, 3.12 µM (≈ 2.2 µg/mL). The same compound yielded an MIC in the series with Staphylococcus aureus [6] of 200 µM (≈ 141 µg/mL). For the same compound, in series [2], the inhibition at 120 h, 50 ug/mL turned out to be 22.1%.
`COc1ccc(C2C(C#N)=C(N)Oc3cc(OCc4cn([C@@H]5O[C@H](COC(C)=O)[C@@H](OC(C)=O)[C@H](OC(C)=O)[C@H]5OC(C)=O)nn4)ccc32)cc1` (stereo partly specified): the MIC in the series with Aspergillus niger was found to be 200 µM (≈ 141 µg/mL); against Bacillus subtilis it was 12.5 µM (≈ 8.82 µg/mL); against Salmonella typhimurium, 1.56 µM (≈ 1.1 µg/mL); with Pseudomonas aeruginosa, 100 µM (≈ 70.6 µg/mL); against Aspergillus flavus, 12.5 µM (≈ 8.82 µg/mL); against Staphylococcus aureus [1], 25 µM (≈ 17.6 µg/mL). In addition, the minimum inhibitory concentration (MIC) turned out to be 12.5 µM (≈ 8.82 µg/mL) against Staphylococcus aureus [3]; 1.56 µM (≈ 1.1 µg/mL) with Candida albicans; 12.5 µM (≈ 8.82 µg/mL) in the series with Saccharomyces cerevisiae; 200 µM (≈ 141 µg/mL) in [4]; 12.5 µM (≈ 8.82 µg/mL) against Staphylococcus aureus [5]; 200 µM (≈ 141 µg/mL) in the series on Escherichia coli. For the same compound, the minimum inhibitory concentration (MIC) with Staphylococcus aureus [6] is 12.5 µM (≈ 8.82 µg/mL). Also, in series [2], the inhibition at 120 h, 50 ug/mL stood at 29.6%.
Consider `CC(=O)OC[C@H]1O[C@@H](n2cc(COc3ccc4c(c3)OC(N)=C(C#N)C4c3ccc(C(C)C)cc3)nn2)[C@H](OC(C)=O)[C@@H](OC(C)=O)[C@@H]1OC(C)=O` (stereo partly specified), for which the minimum inhibitory concentration (MIC) against Bacillus subtilis was 6.25 µM (≈ 4.49 µg/mL); in the series on Salmonella typhimurium it was 50 µM (≈ 35.9 µg/mL); in the series on Pseudomonas aeruginosa, 6.25 µM (≈ 4.49 µg/mL); with Aspergillus flavus, 50 µM (≈ 35.9 µg/mL); in the series with Staphylococcus aureus [1], 100 µM (≈ 71.8 µg/mL); in the series on Staphylococcus aureus [3], 400 µM (≈ 287 µg/mL). For the same compound, the MIC against Candida albicans turned out to be 3.12 µM (≈ 2.24 µg/mL); in the series on Saccharomyces cerevisiae it was 12.5 µM (≈ 8.97 µg/mL); in [4] it was 400 µM (≈ 287 µg/mL); in the series on Staphylococcus aureus [5] it was 400 µM (≈ 287 µg/mL); against Escherichia coli, 200 µM (≈ 144 µg/mL); in the series with Klebsiella pneumoniae it was 1.56 µM (≈ 1.12 µg/mL). In the series on Staphylococcus aureus [6], the MIC was 200 µM (≈ 144 µg/mL). Also, the inhibition at 120 h, 50 ug/mL in [2] is 17.9%.
With `CC(=O)OC[C@H]1O[C@@H](n2cc(COc3ccc4c(c3)OC(N)=C(C#N)C4c3ccc(C)cc3)nn2)[C@H](OC(C)=O)[C@@H](OC(C)=O)[C@@H]1OC(C)=O` (stereo partly specified), the MIC against Aspergillus niger is 100 µM (≈ 69 µg/mL); against Bacillus subtilis, 50 µM (≈ 34.5 µg/mL); against Salmonella typhimurium, 200 µM (≈ 138 µg/mL); against Pseudomonas aeruginosa, 400 µM (≈ 276 µg/mL); with Aspergillus flavus it was 3.12 µM (≈ 2.15 µg/mL); with Staphylococcus aureus [1] it was 400 µM (≈ 276 µg/mL). In addition, the MIC with Candida albicans was 400 µM (≈ 276 µg/mL); with Saccharomyces cerevisiae it was 3.12 µM (≈ 2.15 µg/mL); in series [4] it was 400 µM (≈ 276 µg/mL); in the series with Escherichia coli, 12.5 µM (≈ 8.62 µg/mL); in the series with Klebsiella pneumoniae it was 400 µM (≈ 276 µg/mL); in the series on Staphylococcus aureus [6] it was 400 µM (≈ 276 µg/mL). In addition, the inhibition at 120 h, 50 ug/mL in series [2] turned out to be 19.6%.
As for `CC(=O)OC[C@H]1O[C@@H](n2cc(COc3ccc4c(c3)OC(N)=C(C#N)C4c3ccccc3Cl)nn2)[C@H](OC(C)=O)[C@@H](OC(C)=O)[C@@H]1OC(C)=O` (stereo partly specified), the minimum inhibitory concentration (MIC) was 400 µM (≈ 284 µg/mL) in the series on Aspergillus niger; 1.56 µM (≈ 1.11 µg/mL) against Bacillus subtilis; 6.25 µM (≈ 4.44 µg/mL) in the series on Salmonella typhimurium; 12.5 µM (≈ 8.88 µg/mL) against Pseudomonas aeruginosa; 6.25 µM (≈ 4.44 µg/mL) in the series with Aspergillus flavus; 200 µM (≈ 142 µg/mL) against Staphylococcus aureus [1]. In addition, the minimal inhibitory concentration (MIC) in the series with Candida albicans came to 25 µM (≈ 17.8 µg/mL); in series [4], 3.12 µM (≈ 2.22 µg/mL); against Escherichia coli, 1.56 µM (≈ 1.11 µg/mL); in the series with Klebsiella pneumoniae, 400 µM (≈ 284 µg/mL); in the series on Staphylococcus aureus [6], 400 µM (≈ 284 µg/mL). Further, in series [2], the inhibition at 120 h, 50 ug/mL was 21.1%.
